# Active and inactive are the calls of the source. The rule behind the calls is not given here.
# Tests used:
# [1] = system: MDR1; test: Permeability across apical to basolateral side in MDCK cells expressing MDR1; format: ADME, cell-based, Canis lupus familiaris; settings: dog, read-out: permeability
# [2] = Fraction unbound in mouse plasma at 30 to 60 mg/kg, po; format: ADME, organism-based
# [3] = Cmax associated with acute adverse effect in mouse at 30 to 60 mg/kg, po; format: ADME, organism-based; settings: in vivo
# In short: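 Mouse tolerability studies tested multiple doses, given orally or intraperitoneally. Plasma drug concentrations were measured, including at a 15 min time point. The minimum concentration associated with adverse clinical signs or death was taken as the adverse Cmax and was converted to an unbound value.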
# [4] = system: Mus musculus; test: fCmax associated with acute adverse effect in mouse at 30 to 60 mg/kg, po; format: ADME, organism-based; settings: in vivo
# In short: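 Mouse tolerability studies at multiple doses, oral or intraperitoneal. Minimum unbound plasma concentration associated with adverse effects (total Cmax converted to unbound) compared with IC50 for inhibition of MEK1 S298 phosphorylation in cells.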
# [5] = system: Mus musculus; test: In vivo inhibition of PAK1/2 in human NCI-H292 cells xenografted in mouse assessed as phosphorylation of MEK1 at serine 298 at 25 mg/kg, po bid; format: functional, organism-based
# [6] = system: NCI-H292; test: Antitumor activity against human NCI-H292 cells xenografted in mouse assessed as tumor growth inhibition at 25 mg/kg, po bid relative to control; format: functional; settings: read-out: TGI
# [7] = Antitumor activity against human MDA-MB-175 cells xenografted in mouse assessed as tumor growth inhibition at 25 mg/kg, po bid relative to control; format: functional; settings: read-out: TGI
# [8] = molecular target: Voltage-gated inwardly rectifying potassium channel KCNH2 (Homo sapiens, UniProt Q12809); test: Inhibition of human ERG expressed in mammalian cells treated for 3 mins by automatic parallel patch clamp method; format: cell-based; settings: 0.05 h
# [9] = molecular target: Sodium channel protein type 1 subunit alpha (Homo sapiens) (UniProt P35498); test: Inhibition of human Nav1.1 assessed as tonic block of sodium current at 1 to 10 uM treated for 3 mins by automatic parallel patch clamp method
# [10] = molecular target: Sodium channel protein type 1 subunit alpha (Homo sapiens) (UniProt P35498); test: Inhibition of human Nav1.1 assessed as phasic block of sodium current at 1 to 10 uM treated for 3 mins by automatic parallel patch clamp method
# [11] = molecular target: T1, Sodium channel protein type 5 subunit alpha (Homo sapiens, UniProt Q14524); test: Inhibition of human Nav1.5 expressed in CHO cells assessed as tonic block of sodium current at 1 to 10 uM treated for 3 mins by automatic parallel patch clamp method; format: cell-based; settings: 0.05 h
# T1 sequence (Q14524 whole entry): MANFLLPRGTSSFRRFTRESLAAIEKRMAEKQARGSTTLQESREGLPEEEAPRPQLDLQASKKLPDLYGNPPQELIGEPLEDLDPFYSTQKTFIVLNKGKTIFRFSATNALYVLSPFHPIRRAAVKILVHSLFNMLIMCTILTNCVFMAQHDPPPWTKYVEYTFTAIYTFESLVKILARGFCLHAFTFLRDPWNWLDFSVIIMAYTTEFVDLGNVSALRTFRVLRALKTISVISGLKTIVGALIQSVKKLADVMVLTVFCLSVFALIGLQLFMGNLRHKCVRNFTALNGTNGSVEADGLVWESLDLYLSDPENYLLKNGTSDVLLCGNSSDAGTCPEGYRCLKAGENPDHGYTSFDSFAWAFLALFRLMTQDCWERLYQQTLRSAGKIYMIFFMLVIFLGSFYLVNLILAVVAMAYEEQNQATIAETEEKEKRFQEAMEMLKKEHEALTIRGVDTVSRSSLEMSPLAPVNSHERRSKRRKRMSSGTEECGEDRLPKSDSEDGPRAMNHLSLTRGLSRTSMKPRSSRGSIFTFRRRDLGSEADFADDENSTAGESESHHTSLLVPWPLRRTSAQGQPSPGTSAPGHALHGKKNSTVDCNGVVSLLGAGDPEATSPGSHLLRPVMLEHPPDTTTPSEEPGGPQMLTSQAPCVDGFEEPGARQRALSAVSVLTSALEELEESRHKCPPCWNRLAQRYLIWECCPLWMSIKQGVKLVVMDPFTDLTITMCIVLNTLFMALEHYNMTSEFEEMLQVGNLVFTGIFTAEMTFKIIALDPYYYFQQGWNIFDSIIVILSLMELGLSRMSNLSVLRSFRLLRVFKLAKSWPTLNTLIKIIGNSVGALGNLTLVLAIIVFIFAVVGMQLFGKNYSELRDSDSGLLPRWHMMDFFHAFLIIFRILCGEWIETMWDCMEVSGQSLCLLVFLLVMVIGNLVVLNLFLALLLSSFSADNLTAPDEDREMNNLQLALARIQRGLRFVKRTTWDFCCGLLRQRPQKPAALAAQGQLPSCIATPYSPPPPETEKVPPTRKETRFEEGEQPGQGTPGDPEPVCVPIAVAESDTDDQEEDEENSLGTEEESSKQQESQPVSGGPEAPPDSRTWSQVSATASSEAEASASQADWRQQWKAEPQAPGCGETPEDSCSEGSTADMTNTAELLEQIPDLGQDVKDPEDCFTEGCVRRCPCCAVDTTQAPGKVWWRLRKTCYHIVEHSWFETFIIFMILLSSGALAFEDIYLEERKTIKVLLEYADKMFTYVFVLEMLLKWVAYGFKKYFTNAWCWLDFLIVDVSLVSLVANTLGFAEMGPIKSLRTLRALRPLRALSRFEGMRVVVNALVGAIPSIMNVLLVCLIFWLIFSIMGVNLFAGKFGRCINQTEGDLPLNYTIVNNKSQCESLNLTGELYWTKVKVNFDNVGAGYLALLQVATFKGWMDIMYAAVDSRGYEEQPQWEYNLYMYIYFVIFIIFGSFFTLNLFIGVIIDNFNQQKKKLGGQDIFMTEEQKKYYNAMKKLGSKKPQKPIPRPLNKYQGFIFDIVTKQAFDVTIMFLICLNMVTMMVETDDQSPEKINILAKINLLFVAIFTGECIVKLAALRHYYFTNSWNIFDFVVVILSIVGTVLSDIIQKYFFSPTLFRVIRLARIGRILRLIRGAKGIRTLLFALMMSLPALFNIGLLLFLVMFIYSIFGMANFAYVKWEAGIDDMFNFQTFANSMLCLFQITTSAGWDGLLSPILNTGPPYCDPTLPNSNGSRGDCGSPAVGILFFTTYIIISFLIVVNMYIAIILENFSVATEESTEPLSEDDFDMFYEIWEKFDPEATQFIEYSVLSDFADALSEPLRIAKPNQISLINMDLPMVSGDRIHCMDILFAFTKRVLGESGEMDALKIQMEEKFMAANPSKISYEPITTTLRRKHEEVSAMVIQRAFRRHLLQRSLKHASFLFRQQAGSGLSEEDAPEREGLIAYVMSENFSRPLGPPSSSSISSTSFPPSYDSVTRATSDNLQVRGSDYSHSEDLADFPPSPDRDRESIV
# [12] = molecular target: T1, Sodium channel protein type 5 subunit alpha; test: Inhibition of human Nav1.5 expressed in CHO cells assessed as phasic block of sodium current at 1 to 10 uM treated for 3 mins by automatic parallel patch clamp method; format: cell-based; settings: 0.05 h
# [13] = molecular target: Voltage-dependent T-type calcium channel subunit alpha-1H (Homo sapiens) (UniProt O95180); test: Inhibition of human Cav3.2 expressed in HEK293 cells at 1 to 10 uM treated for 3 mins by automatic parallel patch clamp method; format: cell-based
# [14] = species: Homo sapiens; test: Inhibition of Na+/Ca2+ ATPase (unknown origin) at 30 uM
# [15] = system: Heart; test: Cardiotoxicity in Langendorff perfused Sprague-Dawley rat heart assessed as increase in coronary perfusion pressure at 1.5 to 15 uM treated for 15 mins; format: toxicity, tissue-based; settings: 0.25 h
# In short: (§1)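 Hearts from Sprague Dawley rats were perfused in a Langendorff preparation and paced via the right atrium at 10-15% above the intrinsic heart rate. Each heart received increasing concentrations of 0, 0.5, 1.5, 5 and 15 µM, for 15 min at each level (n=5). Hemodynamic and electrocardiographic parameters were recorded throughout.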
# [16] = system: Heart; test: Cardiotoxicity in Langendorff perfused Sprague-Dawley rat heart assessed as decrease in left ventricular developed pressure at 1.5 to 15 uM treated for 15 mins; format: toxicity, tissue-based; settings: 0.25 h; in short: as §1
# [17] = system: Heart; test: Cardiotoxicity in Langendorff perfused Sprague-Dawley rat heart assessed as loss of 1:1 atrioventricular conduction at 5 to 15 uM treated for 15 mins; format: toxicity, tissue-based; settings: 0.25 h; in short: as §1
# [18] = system: Heart; test: Cardiotoxicity in Langendorff perfused Sprague-Dawley rat heart assessed as decrease in dP/dt maximum at 1.5 to 15 uM treated for 15 mins; format: toxicity, tissue-based; settings: 0.25 h; in short: as §1
# [19] = system: Heart; test: Cardiotoxicity in Langendorff perfused Sprague-Dawley rat heart assessed as decrease in dP/dt minimum at 1.5 to 15 uM treated for 15 mins; format: toxicity, tissue-based; settings: 0.25 h; in short: as §1
# [20] = system: Heart; test: Cardiotoxicity in Langendorff perfused Sprague-Dawley rat heart assessed as decrease in dP/dtmax/P at 40 mmHg at 1.5 to 15 uM treated for 15 mins; format: toxicity, tissue-based; settings: 0.25 h; in short: as §1
# [21] = system: Heart; test: Cardiotoxicity in Langendorff perfused Sprague-Dawley rat heart assessed as decrease in dP/dtmax/P at 1.5 to 15 uM treated for 15 mins; format: toxicity, tissue-based; settings: 0.25 h; in short: as §1
# [22] = system: Heart; test: Cardiotoxicity in Langendorff perfused Sprague-Dawley rat heart assessed as increase in left ventricular systolic pressure at 1.5 to 15 uM treated for 15 mins; format: toxicity, tissue-based; settings: 0.25 h; in short: as §1
# [23] = system: Heart; test: Cardiotoxicity in Langendorff perfused Sprague-Dawley rat heart assessed as increase in left ventricular end diastolic pressure at 1.5 to 15 uM treated for 15 mins; format: toxicity, tissue-based; settings: 0.25 h; in short: as §1
# [24] = system: Heart; test: Cardiotoxicity in Langendorff perfused Sprague-Dawley rat heart assessed as increase in PR interval at 5 uM treated for 15 mins; format: toxicity, tissue-based; settings: 0.25 h; in short: as §1
# [25] = system: Heart; test: Cardiotoxicity in Langendorff perfused Sprague-Dawley rat heart assessed as increase in PR interval at 15 uM treated for 15 mins; format: toxicity, tissue-based; settings: 0.25 h; in short: as §1
# [26] = system: Heart; test: Cardiotoxicity in Langendorff perfused Sprague-Dawley rat heart assessed as ventricular fibrillation at 5 uM treated for 15 mins; format: toxicity, tissue-based; settings: 0.25 h; in short: as §1
# [27] = molecular target: Serine/threonine-protein kinase PAK 3 (Homo sapiens) (UniProt O75914); settings: 0.1 uM
# [28] = molecular target: Serine/threonine-protein kinase 25 (Homo sapiens) (UniProt O00506); settings: 0.1 uM
# Chain of Serine/threonine-protein kinase 25 (Homo sapiens) (O00506 whole entry, looked up): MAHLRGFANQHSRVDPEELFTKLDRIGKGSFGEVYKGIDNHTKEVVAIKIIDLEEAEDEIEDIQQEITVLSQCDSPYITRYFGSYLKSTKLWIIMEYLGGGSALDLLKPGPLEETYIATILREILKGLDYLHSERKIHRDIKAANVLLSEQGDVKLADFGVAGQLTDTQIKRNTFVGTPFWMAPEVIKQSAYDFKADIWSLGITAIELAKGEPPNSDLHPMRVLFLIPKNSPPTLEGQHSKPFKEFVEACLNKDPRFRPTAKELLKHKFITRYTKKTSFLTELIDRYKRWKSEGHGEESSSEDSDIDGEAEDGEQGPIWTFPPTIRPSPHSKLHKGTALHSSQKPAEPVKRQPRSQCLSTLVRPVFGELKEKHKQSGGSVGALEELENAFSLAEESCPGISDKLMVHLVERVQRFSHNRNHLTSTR
# [29] = molecular target: Serine/threonine-protein kinase 24 (Homo sapiens) (UniProt Q9Y6E0); settings: 0.1 uM
# Chain of Serine/threonine-protein kinase 24 (Homo sapiens) (Q9Y6E0 whole entry, looked up): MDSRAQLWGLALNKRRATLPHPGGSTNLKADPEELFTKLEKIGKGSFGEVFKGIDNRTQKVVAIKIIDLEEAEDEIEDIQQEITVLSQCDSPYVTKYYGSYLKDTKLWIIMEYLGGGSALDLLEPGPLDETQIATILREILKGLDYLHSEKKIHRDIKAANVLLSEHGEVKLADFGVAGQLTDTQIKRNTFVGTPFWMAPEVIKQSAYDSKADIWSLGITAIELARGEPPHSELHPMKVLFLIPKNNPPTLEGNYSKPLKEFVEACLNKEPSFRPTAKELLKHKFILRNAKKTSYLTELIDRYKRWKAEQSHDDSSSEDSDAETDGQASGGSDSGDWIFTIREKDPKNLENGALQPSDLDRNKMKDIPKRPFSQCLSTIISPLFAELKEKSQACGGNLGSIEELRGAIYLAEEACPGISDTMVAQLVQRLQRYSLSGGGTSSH
# [30] = molecular target: Serine/threonine-protein kinase 26 (Homo sapiens) (UniProt Q9P289); settings: 0.1 uM
# [31] = molecular target: Tyrosine-protein kinase Lck (Homo sapiens) (UniProt P06239); settings: 0.1 uM
# Chain of Tyrosine-protein kinase Lck (Homo sapiens) (P06239 2-509 limits assumed): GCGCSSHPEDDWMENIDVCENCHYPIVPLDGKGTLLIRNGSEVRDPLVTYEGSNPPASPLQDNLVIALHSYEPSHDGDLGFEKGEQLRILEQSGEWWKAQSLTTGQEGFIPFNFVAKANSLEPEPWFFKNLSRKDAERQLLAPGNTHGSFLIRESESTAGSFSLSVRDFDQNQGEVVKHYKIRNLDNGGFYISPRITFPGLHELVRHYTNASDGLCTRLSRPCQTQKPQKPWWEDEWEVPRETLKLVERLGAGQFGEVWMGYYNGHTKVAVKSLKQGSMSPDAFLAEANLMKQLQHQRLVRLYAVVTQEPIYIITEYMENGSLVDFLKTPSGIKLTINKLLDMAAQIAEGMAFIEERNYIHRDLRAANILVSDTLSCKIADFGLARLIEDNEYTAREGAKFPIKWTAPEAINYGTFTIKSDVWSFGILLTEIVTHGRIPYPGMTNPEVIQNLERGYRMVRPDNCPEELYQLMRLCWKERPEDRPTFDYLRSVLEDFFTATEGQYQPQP
# [32] = molecular target: 5-hydroxytryptamine receptor 1B (Rattus norvegicus) (UniProt P28564); settings: Cerebral cortex, 10 uM
# [33] = molecular target: 5-hydroxytryptamine receptor 2A (Homo sapiens) (UniProt P28223); settings: HEK293, 10 uM
# Chain of 5-hydroxytryptamine receptor 2A (Homo sapiens) (P28223 whole entry): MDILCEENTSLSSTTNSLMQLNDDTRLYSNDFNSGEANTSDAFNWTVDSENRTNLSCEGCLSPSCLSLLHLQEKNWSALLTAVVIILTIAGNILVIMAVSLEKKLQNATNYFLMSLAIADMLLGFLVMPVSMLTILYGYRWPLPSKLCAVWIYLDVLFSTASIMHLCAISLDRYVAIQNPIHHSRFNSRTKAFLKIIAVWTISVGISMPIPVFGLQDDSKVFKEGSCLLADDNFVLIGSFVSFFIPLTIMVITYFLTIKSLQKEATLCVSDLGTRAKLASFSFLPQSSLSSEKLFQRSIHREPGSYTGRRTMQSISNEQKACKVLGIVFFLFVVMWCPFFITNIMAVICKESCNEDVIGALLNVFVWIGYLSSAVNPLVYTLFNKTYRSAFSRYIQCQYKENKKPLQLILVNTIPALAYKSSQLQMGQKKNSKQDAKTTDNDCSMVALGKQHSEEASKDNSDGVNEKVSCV
# [34] = molecular target: 5-hydroxytryptamine receptor 2B (Homo sapiens) (UniProt P41595); settings: CHO, 10 uM
# [35] = molecular target: 5-hydroxytryptamine receptor 4 (Homo sapiens) (UniProt Q13639); settings: CHO, 10 uM
# Chain of 5-hydroxytryptamine receptor 4 (Homo sapiens) (Q13639 whole entry): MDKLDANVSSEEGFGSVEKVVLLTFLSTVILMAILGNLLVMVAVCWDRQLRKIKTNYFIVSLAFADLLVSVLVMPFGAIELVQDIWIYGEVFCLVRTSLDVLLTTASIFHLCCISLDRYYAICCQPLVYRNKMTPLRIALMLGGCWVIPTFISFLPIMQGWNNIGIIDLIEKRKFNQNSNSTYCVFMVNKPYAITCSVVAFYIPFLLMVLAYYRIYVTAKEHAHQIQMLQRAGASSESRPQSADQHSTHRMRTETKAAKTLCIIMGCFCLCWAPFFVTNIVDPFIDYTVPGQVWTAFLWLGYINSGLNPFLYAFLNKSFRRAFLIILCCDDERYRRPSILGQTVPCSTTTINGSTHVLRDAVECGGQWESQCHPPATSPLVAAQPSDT
# [36] = species: Rattus norvegicus; settings: Cerebral cortex, 10 uM
# [37] = molecular target: Sodium/potassium-transporting ATPase (Homo sapiens) (UniProt P05023+P14415+P05026+P50993+P54709+P13637+Q13733+P54710); settings: 30 uM
# [38] = molecular target: Serine/threonine-protein kinase PAK 1 (Homo sapiens, UniProt Q13153); test: Inhibition of human recombinant N-terminal 6-His-tagged PAK1 kinase domain (249 to 545 residues) expressed in Escherichia coli BL21(DE3) assessed as phosphorylation of coumarin labeled FRET peptide substrate at Ser/Thr19 preincubated for 10 mins followed by ATP addition measured after 60 mins by Z'-LYTE assay
# [39] = species: Homo sapiens; test: Selectivity for human recombinant N-terminal 6-His-tagged PAK1 kinase domain (249 to 545 residues) over LCK (unknown origin)
# [40] = molecular target: Serine/threonine-protein kinase PAK 1/PAK 2 (Homo sapiens, UniProt Q13177+Q13153); test: Inhibition of PAK1/2 in human EBC1 cells assessed as phosphorylation of MEK1 at serine 298 after 2 hrs by HTRF assay; format: cell-based
# [41] = Lipophilicity, log D of the compound at pH 7.4; format: physicochemical; settings: buffer
# [42] = Kinetic solubility of the compound at pH 7.4; format: physicochemical; settings: buffer, read-out: Kinetic_solubility
# [43] = Apparent permeability across apical to basolateral side in MDCK cells at 10 uM after 60 mins; format: ADME, cell-based, Canis lupus familiaris; settings: dog
# [44] = Efflux ratio of permeability across basolateral to apical side over apical to basolateral side in MDCK cells at 10 uM after 60 mins; format: ADME, cell-based, Canis lupus familiaris; settings: dog
# [45] = molecular target: Serine/threonine-protein kinase PAK 2 (Homo sapiens, UniProt Q13177); test: Inhibition of human recombinant PAK2 assessed as phosphorylation of coumarin labeled FRET peptide substrate at Ser/Thr19 preincubated for 10 mins followed by ATP addition measured after 60 mins by Z'-LYTE assay
# Chain of Serine/threonine-protein kinase PAK 2 (Q13177 whole entry): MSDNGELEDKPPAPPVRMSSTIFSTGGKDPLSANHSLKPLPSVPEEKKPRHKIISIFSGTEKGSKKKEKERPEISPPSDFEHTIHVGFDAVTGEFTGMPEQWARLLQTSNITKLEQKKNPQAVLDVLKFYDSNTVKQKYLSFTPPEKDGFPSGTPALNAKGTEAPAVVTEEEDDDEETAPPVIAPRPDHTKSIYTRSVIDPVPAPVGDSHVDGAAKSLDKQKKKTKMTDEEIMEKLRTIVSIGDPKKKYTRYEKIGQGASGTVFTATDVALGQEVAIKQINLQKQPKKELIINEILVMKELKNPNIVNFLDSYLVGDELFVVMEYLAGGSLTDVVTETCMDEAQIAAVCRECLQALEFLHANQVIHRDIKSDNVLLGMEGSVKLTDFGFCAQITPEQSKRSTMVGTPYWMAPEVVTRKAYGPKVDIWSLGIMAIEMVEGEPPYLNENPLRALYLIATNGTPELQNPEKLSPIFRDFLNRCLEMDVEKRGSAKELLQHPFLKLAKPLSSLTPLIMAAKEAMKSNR
# [46] = Fraction unbound in mouse plasma at 25 to 150 mg/kg, ip; format: ADME, organism-based
# [47] = Cmax associated with acute adverse effect in mouse at 25 to 150 mg/kg, ip; format: ADME, organism-based; settings: in vivo
# [48] = system: Mus musculus; test: fCmax associated with acute adverse effect in mouse at 25 to 150 mg/kg, ip; format: ADME, organism-based; settings: in vivo
# [49] = Ratio of fCmax associated with acute adverse effect in mouse at 25 to 150 mg/kg, ip to IC50 for PAK1/2-mediated phosphorylation of MEK1 at serine 298 in human EBC1 cells
smiles,measurement,setting,value
CNc1ncc2cc(-c3ccc(-c4cccc(C)n4)cc3Cl)c(=O)n(C[C@H]3OC[C@H](N)CO3)c2n1,Papp A→B,[1],0.3 ×10⁻⁶ cm/s
same,fraction unbound,[2],0.003
same,Cmax,[3],55 µM
same,fCmax,[4],0.16 µM
same,inhibition,[5],Active
same,inhibition in vivo at 25 mg/kg,[6],60%
same,inhibition in vivo at 25 mg/kg,[7],60%
same,inhibition (INH),[8],Not Active
same,inhibition,[9],inactive
same,inhibition,[10],inactive
same,inhibition (INH),[11],Not Active
same,inhibition (INH),[12],Not Active
same,inhibition,[13],inactive
same,inhibition,[14],inactive
same,Activity,[15],64%
same,Activity,[16],Toxic
same,Activity,[17],Toxic
same,Activity,[18],Toxic
same,Activity,[19],Toxic
same,Activity,[20],Toxic
same,Activity,[21],Toxic
same,Activity,[22],Toxic
same,Activity,[23],Toxic
same,Activity,[24],37%
same,Activity,[25],34%
same,Activity,[26],Toxic
same,inhibition,[27],> 75%
same,inhibition,[28],> 75%
same,inhibition,[29],> 75%
same,inhibition,[30],> 75%
same,inhibition,[31],> 75%
same,inhibition,[32],> 75%
same,inhibition,[33],> 75%
same,inhibition,[34],> 75%
same,inhibition,[35],> 75%
same,inhibition,[36],> 75%
same,inhibition,[37],inactive
CCn1c(=O)c(-c2ccc(-n3cccc(C)c3=O)cc2Cl)cc2cnc(NC3COC3)nc21,Ki,[38],6.3 nM
same,Selectivity ratio,[39],123
same,IC50,[40],150 nM
same,logD,[41],2.5
same,solubility kinetic,[42],2.6 µM
same,"Papp A→B at 1 h, 10 µM",[43],37 ×10⁻⁶ cm/s
same,"efflux ratio at 1 h, 10 µM",[44],0.4
same,Ki,[45],21 nM
same,fraction unbound,[46],0.006
same,Cmax,[47],41 µM
same,fCmax,[48],0.24 µM
same,Ratio,[49],1

# — ChEMBL document CHEMBL3817726, “Chemically Diverse Group I p21-Activated Kinase (PAK) Inhibitors Impart Acute Cardiovascular Toxicity with a Narrow Therapeutic Window” (J Med Chem, 2016)
